From the RNAGym collection of RNA variant scans (doi:10.1126/science.aae0568)
This sample holds only a part of the variants without activity.

B1: tRNA (parent)
chain: GUUCCGUUGGCGUAAUGGUAACGCGUCUCCCUCCUAAGGAGAAGACUGCGGGUUCGAGUCCCGUACGGAACG

Variants of: B1
Test: yeast fitness relative to wild type (ratio to wild type); higher = fitter; tRNA-Arg(CCU), competitive growth, 37 C, YPD
Method in brief: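 Variants of the tRNA-Arg(CCU) gene, chemically synthesised with a 3% per-site mutation rate at 69 sites, were placed at the native genomic locus in Saccharomyces cerevisiae. The pooled strains were competed in YPD at 37°C for 24 hours in six parallel replicates. Gene amplicons from the start population and from each end population were read by 100-nucleotide paired-end sequencing. Darwinian fitness relative to wild type came from changes in genotype frequencies; genotypes needed ≥ 100 starting reads, and estimates < 0.5 were set to 0.5.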

Going from C46G C60G to C11U A65C, the yeast fitness rises from 0.715 to 0.933.

Compared with C22U G39A, C22G C60A C62U is lower in yeast fitness: 0.693 for the first, 0.589 for the second.

Going from C11G C30G A37U G41A U53C A69U to C4G C27A C46U G67C, the yeast fitness falls from 0.516 to no more than 0.5.

First: G48C U64C
Second: U7G U28G
The yeast fitness of the first is higher: 1.08 for the first, 0.635 for the second.

C4U A21G U47C A70G and C11G A15G U54G cannot be ordered by yeast fitness: no more than 0.5 for the first, no more than 0.5 for the second.

Going from U16A A20G C27U G41C G63A to A15C A21C G38C G63C A70U, the yeast fitness rises from no more than 0.5 to 0.513.

Compared with G58A C62A, A21U A36U C49U G52C C62A G67A is lower in yeast fitness: 0.904 for the first, 0.616 for the second.

Going from A43U C49A C66U A70U to C22U U59A, the yeast fitness rises from 0.529 to 0.705.

Compared with U16A U28C A69C, G12A A21G C24G U28G C46U is lower in yeast fitness: 0.758 for the first, 0.582 for the second.

Going from C24U U53A C66U to C22G U54A C55U C66A, the yeast fitness falls from 0.55 to no more than 0.5.

Compared with C11G C34G C55G, U16A U47C C66U is higher in yeast fitness: no more than 0.5 for the first, 0.893 for the second.

First: C29G U47C C49G C60G
Second: A21C C30G C55G A70G
The yeast fitness of the first is higher: 0.648 for the first, 0.532 for the second.

Going from U8A C22U C34G A36U A57G A65C to G12A G25A, the yeast fitness rises from no more than 0.5 to 0.819.

Compared with A40G C55U A65C, U2C A15C C22A C31U C55A is lower in yeast fitness: 0.525 for the first, no more than 0.5 for the second.

Compared with A20G G25C C61U A65G, U19C G44C is higher in yeast fitness: 0.647 for the first, 1 for the second.

C5U A14G A36G G68C and A21C A37G U59G cannot be ordered by yeast fitness: no more than 0.5 for the first, no more than 0.5 for the second.

Going from U3C C31U G67C to C11G U64A, the yeast fitness falls from 0.797 to 0.623.

Compared with U8A C27U A42G C62G G68A, C22A C33G A43C U64C is higher in yeast fitness: no more than 0.5 for the first, 0.534 for the second.

Compared with C22A C27A, U3A G6A U16A C24G A37U C49U C62U is lower in yeast fitness: 0.718 for the first, 0.61 for the second.

Going from U8A A65G to C5U G52A A65G, the yeast fitness falls from 0.855 to 0.598.

C4U G10C G23A G52A G58A and A20U C34G A37G cannot be ordered by yeast fitness: no more than 0.5 for the first, no more than 0.5 for the second.

Going from U2A C46A G51C to C11U G48A, the yeast fitness rises from 0.599 to 0.972.

Going from U8C A36C to U3A C5U C22G U53G, the yeast fitness falls from 0.577 to no more than 0.5.

First: C4A C34G
Second: A21C C31G C66U
The yeast fitness of the first is higher: 0.563 for the first, no more than 0.5 for the second.

Going from A14G U47G to C5U C66U, the yeast fitness rises from 0.516 to 0.877.

Compared with U8G A14G C46U C55A C66U, U16G U54A C55U C66A is higher in yeast fitness: no more than 0.5 for the first, 0.58 for the second.

Going from U54A A65U C66U to U16G U26G A36G, the yeast fitness rises from no more than 0.5 to 0.58.

Compared with C46G C61U, C5G C11G A14C U35G A45C U47C U64A is lower in yeast fitness: 1.05 for the first, no more than 0.5 for the second.

Going from C4U U13A A14U C29U C30U A37G to C22A G25C G63A, the yeast fitness rises from no more than 0.5 to 0.622.

First: G23A G68U
Second: U3A C33U A43C
The yeast fitness of the first is higher: 0.641 for the first, no more than 0.5 for the second.

A20C C34U G52A C62U and C4U C31A A37C G48A G58C cannot be ordered by yeast fitness: no more than 0.5 for the first, no more than 0.5 for the second.

C11U C24G G50U G63C G67A and C4G C5A U8C A21C C31A A42G cannot be ordered by yeast fitness: no more than 0.5 for the first, no more than 0.5 for the second.

Compared with C4G C34A U54C, U2C A14U C31U C62G is lower in yeast fitness: 0.54 for the first, no more than 0.5 for the second.

Going from A21C C34U G56A to U32A A37U A45C, the yeast fitness falls from 0.551 to no more than 0.5.

Going from C4G G63C to G9C A42U U54C, the yeast fitness falls from 0.622 to no more than 0.5.

Compared with A36U A40U A57G, C27A A70G is higher in yeast fitness: no more than 0.5 for the first, 0.857 for the second.

Compared with G10C A21U, A14U G50C A57G is lower in yeast fitness: 0.675 for the first, no more than 0.5 for the second.

Going from U3A C30G U64A A69C to U16A U32G, the yeast fitness rises from no more than 0.5 to 0.684.

C24G A57G C61A A65C C66U and U8A C22U U35C cannot be ordered by yeast fitness: no more than 0.5 for the first, no more than 0.5 for the second.

Going from A21G C22U G67A to U3C G38C A65U C66U, the yeast fitness falls from 0.575 to 0.555.

First: U7C C30G
Second: A43C U53A U54C
The yeast fitness of the first is lower: 0.579 for the first, 0.583 for the second.

Variant C11A U19A C29A U32A U54C C55G C60G A65G has a yeast fitness of no more than 0.5.
